A word on the inhibition: it is how much of the control response was suppressed. By IC50 is commonly meant the concentration at which inhibition is half-maximal.

Nine compounds from ChEMBL document CHEMBL4699460, “Integrating DNA-encoded chemical libraries with virtual combinatorial library screening: Optimizing a PARP10 inhibitor” (Bioorg Med Chem Lett, 2020) can be followed below.

Assay [1] deals with Protein mono-ADP-ribosyltransferase PARP14 (Homo sapiens) (UniProt Q460N5). Briefly: Inhibition of N-terminal His-GST tagged human PARP14 (1470 to 1801 residues) expressed in baculovirus infected Sf9 cells assessed as reduction in NAD+-dependent ADP ribosylation using histone as substrate at 1 uM incubated for 1 hr in presence of biotinylated NAD+ and activated DNA by chemiluminescence based microplate reader assay relative to control.
Chain of Protein mono-ADP-ribosyltransferase PARP14 (Homo sapiens) (Q460N5 whole entry, the tested form may be a part): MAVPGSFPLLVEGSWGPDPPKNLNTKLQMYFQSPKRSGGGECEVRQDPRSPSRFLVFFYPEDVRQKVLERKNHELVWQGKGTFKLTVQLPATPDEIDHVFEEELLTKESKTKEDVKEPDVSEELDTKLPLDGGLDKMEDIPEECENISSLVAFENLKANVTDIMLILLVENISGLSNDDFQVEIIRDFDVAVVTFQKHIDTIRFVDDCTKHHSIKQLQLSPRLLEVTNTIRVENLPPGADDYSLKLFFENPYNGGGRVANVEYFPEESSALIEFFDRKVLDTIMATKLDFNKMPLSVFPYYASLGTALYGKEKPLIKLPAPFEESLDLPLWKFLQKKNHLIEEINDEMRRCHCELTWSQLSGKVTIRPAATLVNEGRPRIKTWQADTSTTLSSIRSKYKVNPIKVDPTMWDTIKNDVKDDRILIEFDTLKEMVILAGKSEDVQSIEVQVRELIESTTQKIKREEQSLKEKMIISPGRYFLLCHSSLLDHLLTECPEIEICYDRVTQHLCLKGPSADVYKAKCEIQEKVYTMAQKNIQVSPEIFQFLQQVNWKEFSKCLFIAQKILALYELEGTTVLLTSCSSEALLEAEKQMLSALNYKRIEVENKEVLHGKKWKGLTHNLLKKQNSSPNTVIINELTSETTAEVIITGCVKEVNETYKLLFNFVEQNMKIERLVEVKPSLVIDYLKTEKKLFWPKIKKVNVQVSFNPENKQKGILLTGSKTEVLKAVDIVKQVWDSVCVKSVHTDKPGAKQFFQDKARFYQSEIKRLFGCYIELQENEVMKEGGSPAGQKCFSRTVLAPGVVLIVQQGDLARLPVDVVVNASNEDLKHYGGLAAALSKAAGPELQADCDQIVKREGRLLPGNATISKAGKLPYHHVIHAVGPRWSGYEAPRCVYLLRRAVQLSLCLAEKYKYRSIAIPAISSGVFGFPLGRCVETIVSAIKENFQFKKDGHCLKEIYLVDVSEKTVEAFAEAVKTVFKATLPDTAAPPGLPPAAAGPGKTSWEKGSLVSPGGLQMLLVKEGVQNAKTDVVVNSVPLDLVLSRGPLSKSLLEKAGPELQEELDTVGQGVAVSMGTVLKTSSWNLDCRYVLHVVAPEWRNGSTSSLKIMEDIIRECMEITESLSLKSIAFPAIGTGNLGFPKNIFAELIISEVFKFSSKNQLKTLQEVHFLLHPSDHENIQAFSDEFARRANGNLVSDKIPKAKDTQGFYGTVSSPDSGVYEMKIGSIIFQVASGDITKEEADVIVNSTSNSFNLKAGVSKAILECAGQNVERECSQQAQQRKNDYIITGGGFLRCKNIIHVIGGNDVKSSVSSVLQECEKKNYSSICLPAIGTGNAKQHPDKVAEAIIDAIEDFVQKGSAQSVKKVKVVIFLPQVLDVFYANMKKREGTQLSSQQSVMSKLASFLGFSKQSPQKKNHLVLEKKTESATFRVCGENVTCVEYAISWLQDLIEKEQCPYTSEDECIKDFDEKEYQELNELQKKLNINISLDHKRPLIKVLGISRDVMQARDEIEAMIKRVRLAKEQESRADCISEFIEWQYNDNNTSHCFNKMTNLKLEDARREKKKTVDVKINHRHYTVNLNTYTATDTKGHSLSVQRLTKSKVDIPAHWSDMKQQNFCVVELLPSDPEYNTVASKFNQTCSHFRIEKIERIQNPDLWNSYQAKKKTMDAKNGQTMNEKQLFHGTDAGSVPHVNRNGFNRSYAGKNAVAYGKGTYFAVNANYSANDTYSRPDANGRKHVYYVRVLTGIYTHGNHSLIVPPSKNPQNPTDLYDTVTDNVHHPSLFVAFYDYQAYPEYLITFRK

For assay [2], the target named is T1, Protein mono-ADP-ribosyltransferase PARP10 (Homo sapiens) (UniProt Q53GL7).
T1 sequence (whole entry): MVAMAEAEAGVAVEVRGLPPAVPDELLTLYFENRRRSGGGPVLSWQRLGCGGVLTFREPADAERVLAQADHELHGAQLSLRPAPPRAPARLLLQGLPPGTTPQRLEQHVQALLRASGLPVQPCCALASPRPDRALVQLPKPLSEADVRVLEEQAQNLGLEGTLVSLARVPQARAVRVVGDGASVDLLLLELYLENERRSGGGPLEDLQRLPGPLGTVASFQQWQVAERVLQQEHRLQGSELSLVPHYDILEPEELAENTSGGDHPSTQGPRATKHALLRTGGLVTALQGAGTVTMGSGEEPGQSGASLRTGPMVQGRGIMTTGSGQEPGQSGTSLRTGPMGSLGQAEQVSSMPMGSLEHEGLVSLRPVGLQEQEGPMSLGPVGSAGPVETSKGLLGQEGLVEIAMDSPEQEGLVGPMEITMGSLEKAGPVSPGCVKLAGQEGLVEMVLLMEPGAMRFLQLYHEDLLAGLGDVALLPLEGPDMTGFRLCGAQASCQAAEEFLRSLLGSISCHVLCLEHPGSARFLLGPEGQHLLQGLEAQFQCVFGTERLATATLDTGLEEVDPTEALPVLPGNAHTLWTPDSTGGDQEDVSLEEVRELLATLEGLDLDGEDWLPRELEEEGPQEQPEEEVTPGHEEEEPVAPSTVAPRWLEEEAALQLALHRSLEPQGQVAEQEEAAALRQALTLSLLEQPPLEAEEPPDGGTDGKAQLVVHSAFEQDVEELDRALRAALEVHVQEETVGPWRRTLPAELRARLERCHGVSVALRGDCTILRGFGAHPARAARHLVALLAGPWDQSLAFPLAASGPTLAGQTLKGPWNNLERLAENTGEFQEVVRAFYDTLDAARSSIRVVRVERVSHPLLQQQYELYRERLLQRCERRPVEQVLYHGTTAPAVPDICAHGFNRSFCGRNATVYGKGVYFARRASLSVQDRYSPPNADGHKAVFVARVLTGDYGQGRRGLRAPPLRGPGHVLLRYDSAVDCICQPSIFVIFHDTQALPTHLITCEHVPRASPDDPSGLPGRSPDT
In words: Inhibition of N-terminal FLAG-tagged and C-terminal strep-tagged human PARP10 (805 to 1025 residues) expressed in baculovirus infected Sf9 cells assessed as reduction in NAD+-dependent ADP ribosylation using histone as substrate at 10 uM incubated for 1 hr in presence of biotinylated NAD+ and activated DNA by chemiluminescence based microplate reader assay relative to control.

Assay [3] concerns the target T1, Protein mono-ADP-ribosyltransferase PARP10 (Homo sapiens). Briefly: Inhibition of N-terminal FLAG-tagged and C-terminal strep-tagged human PARP10 (805 to 1025 residues) expressed in baculovirus infected Sf9 cells assessed as reduction in NAD+-dependent ADP ribosylation using histone as substrate at 1 uM incubated for 1 hr in presence of biotinylated NAD+ and activated DNA by chemiluminescence based microplate reader assay.

Assay [4] concerns the target Protein mono-ADP-ribosyltransferase PARP14 (Homo sapiens) (UniProt Q460N5). In words: Inhibition of N-terminal His-GST tagged human PARP14 (1470 to 1801 residues) expressed in baculovirus infected Sf9 cells assessed as reduction in NAD+-dependent ADP ribosylation using histone as substrate at 10 uM incubated for 1 hr in presence of biotinylated NAD+ and activated DNA by chemiluminescence based microplate reader assay relative to control.

The target in assay [5] is T2, Protein mono-ADP-ribosyltransferase PARP10 (Homo sapiens, UniProt Q53GL7).
T2 sequence (Q53GL7 whole entry): T1 sequence (whole entry)
In words: Inhibition of N-terminal FLAG-tagged and C-terminal strep-tagged human PARP10 (805 to 1025 residues) expressed in baculovirus infected Sf9 cells assessed as reduction in NAD+-dependent ADP ribosylation using histone as substrate incubated for 1 hr in presence of biotinylated NAD+ and activated DNA by chemiluminescence based microplate reader assay. The method in brief:
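The IC50 was derived from a concentration-dependent inhibition curve for PARP10 in the histone ADP-ribosylation assay.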

`O=C1CCCc2c(OCC(=O)N3CCN(C(=O)CCc4nc5ccccc5[nH]c4=O)C[C@@H]3CO)cccc21`: the inhibition in assay [1] was 12%; in assay [2] it was 9%; in assay [3], 15%.
For `O=C(COc1ccc2c(c1)CCCC2=O)NC[C@@H]1CCCN1C(=O)CCc1nc2ccccc2[nH]c1=O`, the inhibition was 6% in assay [1], 35% in assay [2], 0% in assay [3] and 10% in assay [4].
Consider `O=C(CCc1nc2ccccc2[nH]c1=O)NCC(=O)N1CCN(C(=O)Nc2ccc3c(c2)C(=O)CCC3)CC1`, for which the half-inhibitory concentration (IC50) in assay [5] amounted to 28 µM. In addition, the inhibition in assay [1] amounted to 0%; in assay [2], 46%; in assay [3], 17%.
Turning to `O=C1CCCc2cc(C(=O)N3C[C@@H]4C[C@H]3CN4C(=O)CCc3nc4ccccc4[nH]c3=O)ccc21`, the values for the inhibition in assay [1], in assay [2] and in assay [3] were 7%, 12% and 13%, respectively.
As to `O=C1CCCc2cc(C(=O)N3CCN(C(=O)CCc4nc5ccccc5[nH]c4=O)C[C@H]3CO)ccc21`, the inhibition in assay [1] is 0%; in assay [2], 4%; in assay [3], 13%.
Taken in the same sequence, the figures for `O=C(COc1ccc2c(c1)C(=O)CCC2)NC1CCN(C(=O)CCc2nc3ccccc3[nH]c2=O)CC1` were 27%, 16% and 11%.
Consider `O=C(NC[C@@H]1CCCN1C(=O)CCc1nc2ccccc2[nH]c1=O)c1ccc2c(c1)CCCC2=O`, for which the inhibition in assay [1] worked out at 0%; in assay [2] it was 37%; in assay [3], 0%; in assay [4], 5%.
With `CC[C@H]1CN(C(=O)COc2cccc3c2CCCC3=O)CCN1C(=O)CCc1nc2ccccc2[nH]c1=O`, the inhibition was found to be 17% in assay [1], 15% in assay [2] and 1% in assay [3].
`O=C(CCc1nc2ccccc2[nH]c1=O)NCC(=O)N1CCN(C(=O)COc2cccc3c2CCCC3=O)CC1`: the figures for the inhibition in assay [1], in assay [2] and in assay [3] were 2%, 10% and 13%, respectively.
